Assay results taken from ChEMBL document CHEMBL4316593 (Eur J Med Chem, 2019).
Calls of active or inactive are those of the source. No cut-off for these calls is given here.

What was measured:
U-87 MG [1] = experiment: Induction of apoptosis in human U87 cells assessed as change in ERN1 gene expression at cytotoxic IC50 measured after 48 hrs […] relative to control; assay type: functional, U-87MG ATCC
In short: (§1)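 U87 cells grown in MEM with 10% FBS at 37°C, 5% CO2. Cells exposed to IC50 of test compound for 48 hrs, alongside untreated and cisplatin controls, each condition in triplicate. RNA isolated and profiled; differential expression called with DESeq2 (q-value < 0.05, fold change > 1.5), fold change versus untreated.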

U-87 MG [2] = experiment: Induction of apoptosis in human U87 cells assessed as change in GADD45B gene expression at cytotoxic IC50 measured after 48 hrs […] relative to control; assay type: functional, U-87MG ATCC; in short: as §1
[3] = Inhibition of RTK/PI3K/AKT/mTOR signaling in human U87 cells assessed as down regulation of MAFF gene expression at cytotoxic IC50 measured after 48 hrs relative to control; assay type: cell-based; conditions: U-87MG ATCC
In short: (§2)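 Cells were exposed for 48hrs at 37°C in humidified 5% CO₂ to the compound at its previously determined IC₅₀, with Cisplatin at its IC₅₀ and an untreated negative control alongside. Each condition was run in triplicate. RNA was isolated from all samples by the same protocol. Genes were called differentially expressed by DESeq2 at q-value < 0.05 and fold change > 1.5.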

[4] = Inhibition of RTK/PI3K/AKT/mTOR signaling in human U87 cells assessed as up regulation of regulator of chromosome condensation 2 gene expression at cytotoxic IC50 measured after 48 hrs relative to control; assay type: cell-based; conditions: U-87MG ATCC
[5] = Inhibition of RTK/PI3K/AKT/mTOR signaling in human U87 cells assessed as down regulation of ZNF106 gene expression at cytotoxic IC50 measured after 48 hrs relative to control; assay type: cell-based; conditions: U-87MG ATCC; in short: as §2
[6] = Inhibition of RTK/PI3K/AKT/mTOR signaling in human U87 cells assessed as up regulation of solute carrier family 4 member 2 gene expression at cytotoxic IC50 measured after 48 hrs relative to control; assay type: cell-based; conditions: U-87MG ATCC
[7] = Inhibition of RTK/PI3K/AKT/mTOR signaling in human U87 cells assessed as up regulation of tribbles pseudokinase 2 gene expression at cytotoxic IC50 measured after 48 hrs relative to control; assay type: cell-based; conditions: U-87MG ATCC
[8] = Inhibition of RTK/PI3K/AKT/mTOR signaling in human U87 cells assessed as down regulation of DEF8 gene expression at cytotoxic IC50 measured after 48 hrs relative to control; assay type: cell-based; conditions: U-87MG ATCC; in short: as §1
U-87 MG [9] = experiment: Induction of DNA damage in human U87 cells assessed as change in FANCI gene expression at cytotoxic IC50 measured after 48 hrs […] relative to control; assay type: functional, U-87MG ATCC
In short: (§3)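 U87 expression profiling. Cells incubated 48hrs at 37°C, 5% CO₂ with the IC₅₀ concentration, alongside a cisplatin and an untreated control, in triplicate. RNA was isolated by one common protocol and profiled. DEGs were called with DESeq2 (q < 0.05, fold change > 1.5) and expressed as fold change versus untreated.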

[10] = Inhibition of RTK/PI3K/AKT/mTOR signaling in human U87 cells assessed as up regulation of lecithin retinol acyltransferase (phosphatidylcholine-retinol O-acyltransferase) gene expression at cytotoxic IC50 measured after 48 hrs relative to control; assay type: cell-based; conditions: U-87MG ATCC
[11] = Inhibition of RTK/PI3K/AKT/mTOR signaling in human U87 cells assessed as up regulation of lemur tyrosine kinase 3 gene expression at cytotoxic IC50 measured after 48 hrs relative to control; assay type: cell-based; conditions: U-87MG ATCC
[12] = Inhibition of RTK/PI3K/AKT/mTOR signaling in human U87 cells assessed as down regulation of CMTM3 gene expression at cytotoxic IC50 measured after 48 hrs relative to control; assay type: cell-based; conditions: U-87MG ATCC; in short: as §1
[13] = Inhibition of RTK/PI3K/AKT/mTOR signaling in human U87 cells assessed as down regulation of DTL gene expression at cytotoxic IC50 measured after 48 hrs relative to control; assay type: cell-based; conditions: U-87MG ATCC; in short: as §1
LN-229 [14] = experiment: Cell cycle arrest in human LN229 cells assessed as decrease in accumulation at S-phase at cytotoxic IC50 measured after 48 hrs by propidium iodide staining based fluorescence cell imaging analysis; assay type: functional
In short: (§4)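 Cell cycle by PI staining. Cells seeded at 1×10^6 and grown overnight at 37°C, 5% CO₂, then exposed for 48hrs at their IC₅₀ concentration, with DMSO and cisplatin controls. Cells were trypsinized, washed in cold PBS and fixed in 70% ethanol at 4°C for 30 min. They were stained with PI in Triton X-100/RNase for 15 min at 37°C and imaged by fluorescence microscopy. Reported as mean ± S.E.M of triplicates.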

LN-229 [15] = experiment: Cell cycle arrest in human LN229 cells assessed as accumulation at G1/S-phase at cytotoxic IC50 measured after 48 hrs by propidium iodide staining based fluorescence cell imaging analysis; assay type: functional; in short: as §4
U-87 MG [16] = experiment: Induction of apoptosis in human U87 cells assessed as change in CTSV gene expression at cytotoxic IC50 measured after 48 hrs […] relative to control; assay type: functional, U-87MG ATCC; in short: as §1
[17] = Inhibition of RTK/PI3K/AKT/mTOR signaling in human U87 cells assessed as down regulation of FAM222A gene expression at cytotoxic IC50 measured after 48 hrs relative to control; assay type: cell-based; conditions: U-87MG ATCC; in short: as §1
U-87 MG [18] = experiment: Induction of DNA damage in human U87 cells assessed as change in RPS27L gene expression at cytotoxic IC50 measured after 48 hrs […] relative to control; assay type: functional, U-87MG ATCC; in short: as §3
[19] = Inhibition of RTK/PI3K/AKT/mTOR signaling in human U87 cells assessed as up regulation of ZNF395 gene expression at cytotoxic IC50 measured after 48 hrs relative to control; assay type: cell-based; conditions: U-87MG ATCC
U-87 MG [20] = experiment: Cell cycle arrest in human U87 cells assessed as change in SFN gene expression at cytotoxic IC50 measured after 48 hrs […] relative to control; assay type: functional, U-87MG ATCC; in short: as §3
[21] = Inhibition of RTK/PI3K/AKT/mTOR signaling in human U87 cells assessed as up regulation of ubiquitin-fold modifier conjugating enzyme 1 gene expression at cytotoxic IC50 measured after 48 hrs relative to control; assay type: cell-based; conditions: U-87MG ATCC
[22] = Inhibition of RTK/PI3K/AKT/mTOR signaling in human U87 cells assessed as up regulation of ETS variant 1 gene expression at cytotoxic IC50 measured after 48 hrs relative to control; assay type: cell-based; conditions: U-87MG ATCC; in short: as §2
[23] = Inhibition of RTK/PI3K/AKT/mTOR signaling in human U87 cells assessed as down regulation of NFIL3 gene expression at cytotoxic IC50 measured after 48 hrs relative to control; assay type: cell-based; conditions: U-87MG ATCC; in short: as §2
[24] = Inhibition of RTK/PI3K/AKT/mTOR signaling in human U87 cells assessed as up regulation of ankyrin repeat domain 10 gene expression at cytotoxic IC50 measured after 48 hrs relative to control; assay type: cell-based; conditions: U-87MG ATCC
U-87 MG [25] = experiment: Cell cycle arrest in human U87 cells assessed as change in CDK1 gene expression at cytotoxic IC50 measured after 48 hrs […] relative to control; assay type: functional, U-87MG ATCC; in short: as §3
U-87 MG [26] = experiment: Induction of apoptosis in human U87 cells assessed as change in CAPN2 gene expression at cytotoxic IC50 measured after 48 hrs […] relative to control; assay type: functional, U-87MG ATCC; in short: as §1
U-87 MG [27] = experiment: Induction of apoptosis in human U87 cells assessed as change in BCL2L1 gene expression at cytotoxic IC50 measured after 48 hrs […] relative to control; assay type: functional, U-87MG ATCC; in short: as §1

CC(=O)C(=NNc1ccccc1C#N)C(C)=O
log2FC (U-87 MG [1]): -1.369 | log2FC (U-87 MG [2]): -2.899 | log2FC [3]: -1.1 | log2FC [4]: 1.06 | log2FC [5]: -0.749 | log2FC [6]: 1.04 | log2FC [7]: 1.41 | log2FC [8]: -0.591 | fold change (FC) (U-87 MG [9]): 1.708 | log2FC [10]: 1.23 | log2FC [11]: 0.868 | log2FC [12]: -0.716 | log2FC [13]: -1.56 | Activity (LN-229 [14]): Active | Activity (LN-229 [15]): Active | log2FC (U-87 MG [16]): 1.986 | log2FC [17]: -1.4 | fold change (FC) (U-87 MG [18]): 2.121 | log2FC [19]: 1.89 | fold change (FC) (U-87 MG [20]): 1.949 | log2FC [21]: 0.669 | log2FC [22]: 1.09 | log2FC [23]: -0.44 | log2FC [24]: 1.12 | fold change (FC) (U-87 MG [25]): 1.569 | log2FC (U-87 MG [26]): -1.189 | log2FC (U-87 MG [27]): 0.9994
